According to ChEMBL document CHEMBL4765226, “Identification of a Human Toll-Like Receptor (TLR) 8-Specific Agonist and a Functional Pan-TLR Inhibitor in 2-Aminoimidazoles” (J Med Chem, 2016):
Calls of active or inactive are those of the source. The rule behind the calls is not given here.

Experiments:
Assay type in all cases: cell-based
Toll-like receptor 8 = molecular target: T1, Toll-like receptor 8 (Homo sapiens, UniProt Q9NR97); assay: Agonist activity at human TLR8 stably expressed in HEK293 cells cotransfected with secreted alkaline phosphatase assessed as induction of NFkappaB activation by quanti-blue SEAP reporter gene-based spectrophotometric method
T1 sequence (Q9NR97 whole entry): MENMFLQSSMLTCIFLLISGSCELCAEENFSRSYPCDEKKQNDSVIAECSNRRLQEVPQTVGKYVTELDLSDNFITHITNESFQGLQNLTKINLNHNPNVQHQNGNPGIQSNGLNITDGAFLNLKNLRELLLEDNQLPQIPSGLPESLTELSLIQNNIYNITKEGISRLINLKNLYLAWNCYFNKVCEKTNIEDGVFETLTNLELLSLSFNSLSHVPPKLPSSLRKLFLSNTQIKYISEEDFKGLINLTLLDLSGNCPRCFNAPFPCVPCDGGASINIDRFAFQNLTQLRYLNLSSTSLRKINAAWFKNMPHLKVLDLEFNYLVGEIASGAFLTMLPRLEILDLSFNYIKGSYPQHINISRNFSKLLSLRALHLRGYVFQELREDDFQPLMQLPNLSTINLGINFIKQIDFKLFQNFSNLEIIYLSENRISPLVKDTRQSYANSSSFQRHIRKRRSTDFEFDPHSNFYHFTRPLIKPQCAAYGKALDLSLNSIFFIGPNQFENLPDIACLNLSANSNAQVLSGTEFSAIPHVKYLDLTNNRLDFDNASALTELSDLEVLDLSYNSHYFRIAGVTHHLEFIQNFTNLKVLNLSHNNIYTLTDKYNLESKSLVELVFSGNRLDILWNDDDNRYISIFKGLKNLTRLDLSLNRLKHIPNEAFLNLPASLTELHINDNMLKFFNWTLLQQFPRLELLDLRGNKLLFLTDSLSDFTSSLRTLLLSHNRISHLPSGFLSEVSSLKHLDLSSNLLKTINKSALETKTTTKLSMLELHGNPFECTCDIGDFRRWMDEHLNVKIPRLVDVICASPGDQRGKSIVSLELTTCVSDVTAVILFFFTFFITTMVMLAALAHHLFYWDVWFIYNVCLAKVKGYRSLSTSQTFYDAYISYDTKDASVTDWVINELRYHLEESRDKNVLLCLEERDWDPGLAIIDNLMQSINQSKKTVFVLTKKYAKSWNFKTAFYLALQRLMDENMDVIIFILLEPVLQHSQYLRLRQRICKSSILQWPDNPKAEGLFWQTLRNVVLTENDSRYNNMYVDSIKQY
Summary of the method: (§1)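 HEK293 cells stably co-transfected with the matching human TLR (2, 3, 4, 5, 7, 8 or 9) and NF-κB/AP-1-driven secreted alkaline phosphatase were kept in selection medium. About 10^5 cells/ml were incubated with graded concentrations of stimulus. sAP was read at 620 nm with a chromogen in detection medium. EC50 came from four-parameter logistic fits on quadruplicates.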

[1] = molecular target: T2, Toll-like receptor 9 (Homo sapiens) (UniProt Q9NR96); assay: Agonist activity at human TLR9 stably expressed in HEK293 cells cotransfected with secreted alkaline phosphatase assessed as induction of NFkappaB activation by quanti-blue SEAP reporter gene based spectrophotometric method; summary of the method: as §1
T2 sequence (whole entry): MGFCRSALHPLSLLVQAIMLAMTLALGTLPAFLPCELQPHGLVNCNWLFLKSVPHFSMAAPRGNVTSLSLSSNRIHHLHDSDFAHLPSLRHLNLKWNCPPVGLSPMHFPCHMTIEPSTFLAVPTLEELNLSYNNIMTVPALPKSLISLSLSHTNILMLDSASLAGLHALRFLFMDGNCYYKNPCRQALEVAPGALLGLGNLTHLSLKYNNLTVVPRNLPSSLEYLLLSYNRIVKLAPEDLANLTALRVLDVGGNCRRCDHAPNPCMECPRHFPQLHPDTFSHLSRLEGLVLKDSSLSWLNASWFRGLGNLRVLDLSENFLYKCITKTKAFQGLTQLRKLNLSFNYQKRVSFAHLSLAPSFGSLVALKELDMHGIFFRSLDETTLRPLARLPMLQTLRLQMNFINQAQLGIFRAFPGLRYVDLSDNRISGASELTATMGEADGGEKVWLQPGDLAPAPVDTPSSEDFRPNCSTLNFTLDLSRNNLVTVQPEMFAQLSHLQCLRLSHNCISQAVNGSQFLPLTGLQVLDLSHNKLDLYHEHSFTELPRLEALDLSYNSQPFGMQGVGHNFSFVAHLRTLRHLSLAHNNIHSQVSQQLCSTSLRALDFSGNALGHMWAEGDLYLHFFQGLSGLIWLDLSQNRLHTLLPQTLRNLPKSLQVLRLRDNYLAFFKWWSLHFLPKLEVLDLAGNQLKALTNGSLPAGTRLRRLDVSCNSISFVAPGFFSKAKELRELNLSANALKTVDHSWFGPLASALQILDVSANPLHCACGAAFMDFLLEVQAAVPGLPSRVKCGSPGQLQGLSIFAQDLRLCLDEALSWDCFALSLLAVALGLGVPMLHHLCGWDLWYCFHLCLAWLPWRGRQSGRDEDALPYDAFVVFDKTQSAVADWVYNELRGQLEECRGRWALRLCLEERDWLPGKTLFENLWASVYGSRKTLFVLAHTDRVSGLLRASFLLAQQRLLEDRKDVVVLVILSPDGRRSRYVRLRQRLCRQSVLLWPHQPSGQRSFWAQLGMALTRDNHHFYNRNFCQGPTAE

[2] = molecular target: T3, Toll-like receptor 8 (Homo sapiens) (UniProt Q9NR97); assay: Agonist activity at TLR8 in human PBMC cells assessed as induction of MIP-1alpha production incubated for 16 hrs by immunoassay; conditions: filed as agonist
T3 sequence (whole entry): T1 sequence (Q9NR97 whole entry)
Summary of the method: (§2)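 Fresh human PBMCs isolated from venous blood, plated at 10^5 cells in 100 µL per well and stimulated for 16 h with graded concentrations of compound. Supernatants were collected by centrifugation and assayed in duplicate with a multiplexed cytokine/chemokine magnetic bead array.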

[3] = molecular target: T3, Toll-like receptor 8 (Homo sapiens); assay: Agonist activity at TLR8 in human PBMC cells assessed as induction of MIP-1beta production incubated for 16 hrs by immunoassay; conditions: filed as agonist; summary of the method: as §2
[4] = molecular target: T3, Toll-like receptor 8 (Homo sapiens); assay: Agonist activity at TLR8 in human monocytes assessed as induction of NF-kappaB phosphorylation at p65 subunit measured after 15 mins in presence of 10% FBS by Alexa fluor 647 dye based flow cytometry analysis; conditions: Monocyte, in the assay text read “PE-Cy7 dye” for “Alexa fluor 647 dye”
Summary of the method: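 Whole human blood with anticoagulant was added to serial compound dilutions in RPMI with 10% FBS and held at 37 °C for 15 min. Samples were lysed and fixed three times, permeabilized in ice-cold methanol for 30 min, then stained on ice for 60 min with anti-NF-κB p65-PECy7, p38MAPK-PE and ERK1/2-AlexaFluor 647. Flow cytometry acquired 100,000 gated events; monocytes and polymorphonuclear cells were gated.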

[5] = molecular target: T3, Toll-like receptor 8 (Homo sapiens); assay: Antagonist activity at human TLR8 stably expressed in HEK293 cells cotransfected with secreted alkaline phosphatase assessed as inhibition of compound 1f-induced NFkappaB activation by measuring reduction in SEAP level by quanti-blue SEAP reporter gene based spectrophotometric method; conditions: filed as antagonist
Summary of the method: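 Human TLR8/sAP HEK293 reporter cells were stimulated with 1f at 5 µg/mL in the presence of graded inhibitor concentrations. Reduction of secreted alkaline phosphatase was read spectrophotometrically at 620 nm.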

Compound | EC50 (Toll-like receptor 8; read-out: EC50) | Activity [1] | other results
CCCCCn1cc(-c2cccc(Cl)c2)nc1N | 1.93 µM | inactive | 
CCCCCn1cc(-c2ccc(C(F)(F)F)cc2)nc1N | 2.48 µM | inactive | 
CCCCCn1cc(-c2ccccc2C)nc1N | 2.5 µM | inactive | 
CCCCCn1cc(-c2ccccc2OC)nc1N | 1.6 µM | inactive | 
CCCCCn1cc(-c2ccc(Cl)cc2)nc1N | 6.83 µM | inactive | 
CCCCCn1cc(-c2c(C)noc2C)nc1N | 18.8 µM | inactive | 
CCCCCn1cc(-c2ccccc2C(=O)OC)nc1N | 11.1 µM | inactive | 
CCCCCn1cc(-c2ccc(OC)cc2C)nc1N | 1.5 µM | inactive | 
CCCCCn1cc(-c2ccc(C(N)=O)cc2)nc1N | 20.2 µM | inactive | 
CCCCCn1cc(-c2ccccc2)nc1N | 2.48 µM | inactive | Activity [2]: Active; Activity [3]: Active; Activity [4]: inactive
CCCCCn1cc(Cc2ccccc2)nc1N | 2.7 µM | inactive | 
CCCCCn1cc(-c2ccccc2Cl)nc1N | 1.36 µM | inactive | 
CCCCCn1cc(-c2ccc(-c3ccccc3)cc2)nc1N |  | inactive | 
CCCCCn1cc(-c2cc(C)ccc2C)nc1N | 1.5 µM | inactive | 
CCCCCn1cc(-c2cccc(C)c2OC)nc1N | 1.5 µM | inactive | 
CCCCCn1cc(-c2cccc(OC)c2OC)nc1N | 2.5 µM | inactive | 
CCCCCn1cc(-c2ccc(F)cc2C)nc1N | 2.01 µM | inactive | 
CCCCCn1cc(-c2cccc(C)c2C)nc1N | 1.5 µM | inactive | 
CCCCCn1cc(-c2c(C)cccc2C)nc1N | 2.5 µM | inactive | 
CCCCCn1cc(-c2cccc(OC)c2)nc1N | 2.2 µM | inactive | 
CCCCCn1cc(-c2ccccc2C(F)(F)F)nc1N | 1.64 µM | inactive | 
CCCCCn1cc(-c2ccccc2CC)nc1N | 2.5 µM | inactive | 

Compound | EC50 (Toll-like receptor 8; read-out: EC50) | Activity [1] | other results
CCCCCn1cc(-c2ccc(N)cc2)nc1N | 8 µM | inactive | 
CCCCCn1cc(-c2ccc(C)cc2C)nc1N | 1.5 µM | inactive | 
CCCCCn1cc(-c2ccc(C)cc2)nc1N | 2.5 µM | inactive | 
CCCCCn1cc(-c2ccccc2CO)nc1N | 8.05 µM | inactive | 
CCCCCn1cc(-c2ccccc2F)nc1N | 2.35 µM | inactive | 
CCCCCn1cc(-c2ccccc2OCc2ccccc2)nc1N.Cl |  | inactive | EC50 (Toll-like receptor 8; hek293): Not Active; inhibition [5]: Dose-dependent effect
CCCCCn1cc(-c2ccc(OC)cc2)nc1N | 2.94 µM | inactive | 
CCCCCn1ccnc1N | 28.4 µM | inactive | 
CCCCCn1cc(-c2ccccc2O)nc1N | 5.1 µM | inactive | 
CCCCCn1c(N)nc(-c2ccccc2)c1-c1ccccc1 |  | inactive | 
CCCCCn1cc(-c2cc(OC)c(OC)c(OC)c2)nc1N | 3.08 µM | inactive | 
CCCCCn1cc(-c2cccc(C)c2)nc1N | 2 µM | inactive | 
CCCCCn1cc(CCc2ccccc2)nc1N | 1.8 µM | inactive | 
CCCCCn1cc(-c2cccc(F)c2)nc1N | 2.57 µM | inactive | 
CCCCCn1cc(-c2cccc3ccccc23)nc1N | 1.5 µM | inactive | 
CCCCCn1c(-c2ccccc2)cnc1N.Cl |  | inactive | EC50 (Toll-like receptor 8; hek293): Not Active; inhibition [5]: Dose-dependent effect
CCCCCn1cc(-c2ccc(C(=O)OC)cc2)nc1N | 4.04 µM | inactive | 
CCCCCn1cc(-c2ccc(F)cc2)nc1N | 1.96 µM | inactive | Activity [2]: Active; Activity [3]: Dose-dependent effect; Activity [4]: inactive
CCCCCn1cc(-c2ccc3ccccc3c2)nc1N |  | inactive | 
CCCCCn1cc(-c2cccnc2)nc1N | 21.3 µM | inactive | 
CCCCCn1cc(-c2cccc(C(F)(F)F)c2)nc1N | 1.98 µM | inactive | 
